For 20 compounds, IC50 and inhibition results are on record in ChEMBL document CHEMBL4004857, “Synthesis and biological evaluation of novel pyrazolic chalcone derivatives as novel hepatocellular carcinoma therapeutics” (Eur J Med Chem, 2017).

By pIC50 is commonly meant −log10 of the IC50, conventionally taken in molar units.

pIC50: −log10 of the molar value. The source made the active and inactive calls. The calls are words filed in the database; no cut-off is given here.

The subject of the first experiment is MCF7. Kind of experiment: Cytotoxicity against human MCF7 cells assessed as growth inhibition after 72 hrs by SRB assay. Format: functional, cell-based. Particulars: MCF7, 72 h. An outline of the steps: (§1)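 Cells seeded at 2000–3000 per well and grown 24 h at 37C, then treated in triplicate with compounds dissolved in DMSO over a 40–0.3 range for 72 h. Cells were fixed with 10% TCA for 1 h, stained with 0.4% SRB in 1% acetic acid, washed with 1% acetic acid and air-dried. Bound dye was solubilized in 10 mM Tris base and read at 515 nm. % inhibition and IC50 were calculated against DMSO-only controls.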
For `COc1ccc(C(=O)/C=C/c2cn(-c3ccccc3)nc2-c2ccc3c(c2)OCO3)c(OC)c1OC`, the pIC50 was 5.13.
Still for that read-out and setting: to `O=C(/C=C/c1cn(-c2ccccc2)nc1-c1cccnc1)c1c[nH]c2ccccc12` belongs 5.59.
The same measure, in the same setting: the figure for `O=C(/C=C/c1cn(-c2ccccc2)nc1-c1ccc2c(c1)OCO2)c1cccnc1` is 5.66; for `O=C(/C=C/c1cn(-c2ccccc2)nc1-c1ccc2c(c1)OCO2)c1cc[nH]c1` it is 5.00.
Take `O=C(/C=C/c1cn(-c2ccccc2)nc1-c1ccc2c(c1)OCO2)c1ccccn1`: the pIC50 was 5.39.
Still for that read-out and setting: the figure for `O=C(/C=C/c1cn(-c2ccccc2)nc1-c1ccncc1)c1ccc2c(c1)OCO2` is 6.10.
Regarding `COc1ccc(C(=O)/C=C/c2cn(-c3ccccc3)nc2-c2cccnc2)cc1OC`, the pIC50 is 5.77.
Same read-out and setting: the figure for `COc1ccc(C(=O)/C=C/c2cn(-c3ccccc3)nc2-c2ccsc2)c(OC)c1OC` is 5.13.
For `COc1cc(C(=O)/C=C/c2cn(-c3ccccc3)nc2-c2ccsc2)cc(OC)c1OC`, the pIC50 is 5.31.
The same measure, in the same setting: the figure for `COc1ccc(C(=O)/C=C/c2cn(-c3ccccc3)nc2-c2ccncc2)c(OC)c1` is 5.06; for `O=c1[nH]cc(F)c(=O)[nH]1` [FLUOROURACIL] it is 5.85; for `COc1ccc(C(=O)/C=C/c2cn(-c3ccccc3)nc2-c2ccsc2)c(OC)c1` it is 5.05.
Still for that read-out and setting: the figure for `O=C(/C=C/c1cn(-c2ccccc2)nc1-c1cccnc1)c1cc[nH]c1` is 5.16; for `O=C(/C=C/c1cn(-c2ccccc2)nc1-c1cccnc1)c1ccccn1` it is 5.38.
On the same count and under the same terms, to `COc1cc(C(=O)/C=C/c2cn(-c3ccccc3)nc2-c2ccc3c(c2)OCO3)cc(OC)c1OC` belongs 4.96; to `COc1cc(C(=O)/C=C/c2cn(-c3ccccc3)nc2-c2cccnc2)cc(OC)c1OC`, 4.84.
For the compound `O=C(/C=C/c1cn(-c2ccccc2)nc1-c1ccsc1)c1ccccc1`, the pIC50 is 5.72.
For `O=C(/C=C/c1cn(-c2ccccc2)nc1-c1ccncc1)c1ccccc1`, the pIC50 is 5.47.
Still for that read-out and setting: the figure for `O=C(/C=C/c1cn(-c2ccccc2)nc1-c1ccc2c(c1)OCO2)c1ccccc1` is 4.95.
Same read-out and setting: to `COc1ccc(C(=O)/C=C/c2cn(-c3ccccc3)nc2-c2ccncc2)cc1OC` belongs 5.37.

For the next experiment, the system named is HCT-116. The experiment is described as follows: Cytotoxicity against human HCT116 cells assessed as growth inhibition after 72 hrs by SRB assay. Particulars: HCT-116, 72 h. In kind it is functional, cell-based. In short, it runs like this: as §1
(In general: Sulforhodamine B stains cellular protein and so reports cell mass.)
As for `COc1ccc(C(=O)/C=C/c2cn(-c3ccccc3)nc2-c2ccc3c(c2)OCO3)c(OC)c1OC`, the pIC50 is 5.49.
For `O=C(/C=C/c1cn(-c2ccccc2)nc1-c1cccnc1)c1c[nH]c2ccccc12`, the pIC50 was 5.19.
As for `O=C(/C=C/c1cn(-c2ccccc2)nc1-c1ccc2c(c1)OCO2)c1cccnc1`, the pIC50 is 5.42.
The same measure, in the same setting: the figure for `O=C(/C=C/c1cn(-c2ccccc2)nc1-c1ccc2c(c1)OCO2)c1cc[nH]c1` is 4.69; for `O=C(/C=C/c1cn(-c2ccccc2)nc1-c1ccc2c(c1)OCO2)c1ccccn1` it is 5.17.
Consider `O=C(/C=C/c1cn(-c2ccccc2)nc1-c1ccncc1)c1ccc2c(c1)OCO2`, for which the pIC50 is 5.28.
The same measure, in the same setting: to `COc1ccc(C(=O)/C=C/c2cn(-c3ccccc3)nc2-c2cccnc2)cc1OC` belongs 5.37; to `COc1ccc(C(=O)/C=C/c2cn(-c3ccccc3)nc2-c2ccsc2)c(OC)c1OC`, 5.24; to `COc1cc(C(=O)/C=C/c2cn(-c3ccccc3)nc2-c2ccsc2)cc(OC)c1OC`, 5.49.
The same measure, in the same setting: the figure for `COc1ccc(C(=O)/C=C/c2cn(-c3ccccc3)nc2-c2ccncc2)c(OC)c1` is 5.36; for `O=c1[nH]cc(F)c(=O)[nH]1` [FLUOROURACIL] it is 4.74; for `COc1ccc(C(=O)/C=C/c2cn(-c3ccccc3)nc2-c2ccsc2)c(OC)c1` it is 5.66.
`O=C(/C=C/c1cn(-c2ccccc2)nc1-c1cccnc1)c1cc[nH]c1`: the pIC50 is 5.13.
For the compound `O=C(/C=C/c1cn(-c2ccccc2)nc1-c1cccnc1)c1ccccn1`, the pIC50 was 5.68.
Consider `COc1cc(C(=O)/C=C/c2cn(-c3ccccc3)nc2-c2ccc3c(c2)OCO3)cc(OC)c1OC`, for which the negative-log IC50 (pIC50) is 5.08.
With `COc1cc(C(=O)/C=C/c2cn(-c3ccccc3)nc2-c2cccnc2)cc(OC)c1OC`, the pIC50 was 5.07.
Same read-out and setting: the figure for `O=C(/C=C/c1cn(-c2ccccc2)nc1-c1ccsc1)c1ccccc1` is 5.29; for `O=C(/C=C/c1cn(-c2ccccc2)nc1-c1ccncc1)c1ccccc1` it is 5.51.
The same measure, in the same setting: the figure for `O=C(/C=C/c1cn(-c2ccccc2)nc1-c1ccc2c(c1)OCO2)c1ccccc1` is 5.94.
Regarding `COc1ccc(C(=O)/C=C/c2cn(-c3ccccc3)nc2-c2ccncc2)cc1OC`, the negative-log IC50 (pIC50) is 5.92.

The subject of another experiment is Huh-7. Kind of experiment: Cytotoxicity against human HuH7 cells assessed as growth inhibition after 72 hrs by SRB assay. Format: functional, cell-based. The following applies: Huh-7, 72 h. An outline of the steps: as §1
On to `COc1ccc(C(=O)/C=C/c2cn(-c3ccccc3)nc2-c2ccc3c(c2)OCO3)c(OC)c1OC`, for which the pIC50 was 4.97.
Same read-out and setting: the figure for `O=C(/C=C/c1cn(-c2ccccc2)nc1-c1cccnc1)c1c[nH]c2ccccc12` is 5.49.
The same measure, in the same setting: to `O=C(/C=C/c1cn(-c2ccccc2)nc1-c1ccc2c(c1)OCO2)c1cccnc1` belongs 5.47; to `O=C(/C=C/c1cn(-c2ccccc2)nc1-c1ccc2c(c1)OCO2)c1cc[nH]c1`, 5.04.
For `O=C(/C=C/c1cn(-c2ccccc2)nc1-c1ccc2c(c1)OCO2)c1ccccn1`, the pIC50 is 5.47.
Still for that read-out and setting: to `O=C(/C=C/c1cn(-c2ccccc2)nc1-c1ccncc1)c1ccc2c(c1)OCO2` belongs 6.40; to `COc1ccc(C(=O)/C=C/c2cn(-c3ccccc3)nc2-c2cccnc2)cc1OC`, 5.51.
The same measure, in the same setting: to `COc1ccc(C(=O)/C=C/c2cn(-c3ccccc3)nc2-c2ccsc2)c(OC)c1OC` belongs 5.38.
On the same count and under the same terms, the figure for `COc1cc(C(=O)/C=C/c2cn(-c3ccccc3)nc2-c2ccsc2)cc(OC)c1OC` is 5.44; for `COc1ccc(C(=O)/C=C/c2cn(-c3ccccc3)nc2-c2ccncc2)c(OC)c1` it is 5.36; for `O=c1[nH]cc(F)c(=O)[nH]1` [FLUOROURACIL] it is 4.68.
Consider `COc1ccc(C(=O)/C=C/c2cn(-c3ccccc3)nc2-c2ccsc2)c(OC)c1`, for which the pIC50 is 5.52.
Consider `O=C(/C=C/c1cn(-c2ccccc2)nc1-c1cccnc1)c1cc[nH]c1`, for which the pIC50 was 5.48.
Consider `O=C(/C=C/c1cn(-c2ccccc2)nc1-c1cccnc1)c1ccccn1`, for which the negative logarithm of the IC50 (pIC50) was 5.19.
`COc1cc(C(=O)/C=C/c2cn(-c3ccccc3)nc2-c2ccc3c(c2)OCO3)cc(OC)c1OC`: the negative-log IC50 (pIC50) is 4.93.
Take `COc1cc(C(=O)/C=C/c2cn(-c3ccccc3)nc2-c2cccnc2)cc(OC)c1OC`: the negative logarithm of the IC50 (pIC50) is 5.72.
Still for that read-out and setting: to `O=C(/C=C/c1cn(-c2ccccc2)nc1-c1ccsc1)c1ccccc1` belongs 5.33; to `O=C(/C=C/c1cn(-c2ccccc2)nc1-c1ccncc1)c1ccccc1`, 5.74.
The same measure, in the same setting: the figure for `O=C(/C=C/c1cn(-c2ccccc2)nc1-c1ccc2c(c1)OCO2)c1ccccc1` is 4.98.
As to `COc1ccc(C(=O)/C=C/c2cn(-c3ccccc3)nc2-c2ccncc2)cc1OC`, the negative-log IC50 (pIC50) is 5.70.

The species entered for another experiment is Homo sapiens. Kind of experiment: Inhibition of tubulin polymerization (unknown origin).
Settings: not given
Regarding `COc1ccc(C(=O)/C=C/c2cn(-c3ccccc3)nc2-c2ccc3c(c2)OCO3)c(OC)c1OC`, the inhibition entry is “inactive”.
Still for that read-out and setting: the entry for `O=C(/C=C/c1cn(-c2ccccc2)nc1-c1cccnc1)c1c[nH]c2ccccc12` is “inactive”; for `O=C(/C=C/c1cn(-c2ccccc2)nc1-c1ccc2c(c1)OCO2)c1cccnc1` it is “inactive”.
As for `O=C(/C=C/c1cn(-c2ccccc2)nc1-c1ccc2c(c1)OCO2)c1cc[nH]c1`, the inhibition result was “inactive”.
`O=C(/C=C/c1cn(-c2ccccc2)nc1-c1ccc2c(c1)OCO2)c1ccccn1`: the inhibition result is “inactive”.
Regarding `O=C(/C=C/c1cn(-c2ccccc2)nc1-c1ccncc1)c1ccc2c(c1)OCO2`, the inhibition result is “inactive”.
Still for that read-out and setting: to `COc1ccc(C(=O)/C=C/c2cn(-c3ccccc3)nc2-c2cccnc2)cc1OC` belongs “inactive”; to `COc1ccc(C(=O)/C=C/c2cn(-c3ccccc3)nc2-c2ccsc2)c(OC)c1OC`, “inactive”.
Regarding `COc1cc(C(=O)/C=C/c2cn(-c3ccccc3)nc2-c2ccsc2)cc(OC)c1OC`, the inhibition result was “inactive”.
Same read-out and setting: to `COc1ccc(C(=O)/C=C/c2cn(-c3ccccc3)nc2-c2ccncc2)c(OC)c1` belongs “inactive”; to `COc1ccc(C(=O)/C=C/c2cn(-c3ccccc3)nc2-c2ccsc2)c(OC)c1`, “inactive”.
As to `O=C(/C=C/c1cn(-c2ccccc2)nc1-c1cccnc1)c1cc[nH]c1`, the inhibition result was “inactive”.
On the same count and under the same terms, the entry for `O=C(/C=C/c1cn(-c2ccccc2)nc1-c1cccnc1)c1ccccn1` is “inactive”; for `COc1cc(C(=O)/C=C/c2cn(-c3ccccc3)nc2-c2ccc3c(c2)OCO3)cc(OC)c1OC` it is “inactive”; for `COc1cc(C(=O)/C=C/c2cn(-c3ccccc3)nc2-c2cccnc2)cc(OC)c1OC` it is “inactive”.
Same read-out and setting: to `O=C(/C=C/c1cn(-c2ccccc2)nc1-c1ccsc1)c1ccccc1` belongs “inactive”; to `O=C(/C=C/c1cn(-c2ccccc2)nc1-c1ccncc1)c1ccccc1`, “inactive”.
As to `O=C(/C=C/c1cn(-c2ccccc2)nc1-c1ccc2c(c1)OCO2)c1ccccc1`, the inhibition entry is “inactive”.
The same measure, in the same setting: the entry for `COc1ccc(C(=O)/C=C/c2cn(-c3ccccc3)nc2-c2ccncc2)cc1OC` is “inactive”.
